In ChEMBL document CHEMBL1144718, “Novel 3-aroylpyrazolo[5,1-c][1,2,4]benzotriazine 5-oxides 8-substituted, ligands at GABAA/benzodiazepine receptor complex: synthesis, pharmacological and molecular modeling studies” (Bioorg Med Chem, 2008):
Calls of active or inactive are those of the source. No cut-off for these calls is given here.

Columns and labels:
[1] = Displacement of [3H]flumazenil from GABAA/BzR complex in bovine cerebral cortex membrane; format: cell membranes, Bos taurus
Method in brief: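 Bovine cerebral cortex membranes in 50 mM Tris-citrate pH 7.4 incubated with [3H]Ro15-1788 (1–2 nM) for 1 h at 4 °C to equilibrium; nonspecific binding with 10^-5 M diazepam; DMSO ≤1%. Ki from ≥6 concentrations (10^-9–10^-5 M) by curve fitting and Cheng–Prusoff; percent inhibition at 10 µM; five determinations, triplicate.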

Mus musculus [2] = test: Effect on motor coordination in CD1 Albino mouse assessed as number of falls in 30 secs at 3 mg/kg, po after 30 mins by rotarod test; format: functional
Method in brief: (§1)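 Rota-rod at 16 rpm in male CD-1 mice after po dosing in 1% CMC; number of falls in 30 s counted at 15, 30, 45 and 60 min post-administration.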

Mus musculus [3] = test: Effect on motor coordination in CD1 Albino mouse assessed as number of falls in 30 secs at 10 mg/kg, po after 30 mins by rotarod test relative to control; format: functional; method in brief: as §1
Mus musculus [4] = test: Effect on motor coordination in CD1 Albino mouse assessed as number of falls in 30 secs at 30 mg/kg, po after 30 mins by rotarod test relative to control; format: functional; method in brief: as §1
Mus musculus [5] = test: Sedative activity in CD1 albino mouse assessed as reduction of curiosity at 3 mg/kg, po after 30 mins by hole-board test; format: functional, organism-based; set-up: dose 3 mg/kg
Method in brief: (§2)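 Hole-board: male CD-1 mice given compound po (1% CMC) and placed individually on the board 30 min later, free to explore panel and holes for 5 min; spontaneous motility and exploration (panel and hole movements) scored.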

Mus musculus [6] = test: Sedative activity in CD1 albino mouse assessed as reduction of curiosity at 30 mg/kg, po after 30 mins by hole-board test; format: functional, organism-based; set-up: dose 30 mg/kg; method in brief: as §2
Mus musculus [7] = test: Anticonvulsant activity against pentylenetetrazole-induced seizure in CD1 Albino mouse assessed as convulsant latency at 3 mg/kg, po after 30 mins; format: functional
Method in brief: (§3)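 Male CD-1 mice (22–24 g), compound suspended in 1% CMC (sonicated) given po in 10 ml/kg; 30 min later PTZ 90 mg/kg sc (in saline). Latency (s) to shock and to convulsions recorded; clonic generalized convulsions counted over 30 min.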

Mus musculus [8] = test: Anticonvulsant activity against pentylenetetrazole-induced seizure in CD1 Albino mouse assessed as convulsant latency at 10 mg/kg, po after 30 mins; format: functional; method in brief: as §3
Mus musculus [9] = test: Anticonvulsant activity against pentylenetetrazole-induced seizure in CD1 Albino mouse assessed as shock latency at 1 mg/kg, ip after 20 mins; format: functional, organism-based; set-up: dose 1 mg/kg
Method in brief: (§4)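 In male CD-1 mice (22–24 g), drug in saline was given ip at 10 ml/kg; the test ran 20 min later. PTZ 90 mg/kg sc was the convulsant. Latency (s) to shock and to convulsions was scored, and clonic generalized convulsions were counted over 30 min. Significance was set at P < 0.05 versus controls.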

Mus musculus [10] = test: Sedative activity in CD1 albino mouse assessed as reduction of spontaneous motility at 3 mg/kg, ip after 20 mins by hole-board test; format: functional, organism-based; set-up: dose 3 mg/kg
Method in brief: (§5)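 Hole-board test in male CD-1 mice (22–24 g) after an ip dose in saline (10 ml/kg). Each mouse explored the panel and holes alone for 5 min. Spontaneous motility was scored as panel movements and curiosity as exploration of the holes.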

Mus musculus [11] = test: Sedative activity in CD1 albino mouse assessed as reduction of curiosity at 3 mg/kg, ip after 20 mins by hole-board test; format: functional, organism-based; set-up: dose 3 mg/kg; method in brief: as §5
Mus musculus [12] = test: Anticonvulsant activity against pentylenetetrazole-induced seizure in CD1 Albino mouse assessed as convulsant latency at 1 mg/kg, ip after 20 mins; format: functional, organism-based; set-up: dose 1 mg/kg; method in brief: as §4
Mus musculus [13] = test: Amnesic activity in CD1 albino mouse at 1 mg/kg, ip; format: functional, organism-based; set-up: dose 1 mg/kg
Method in brief: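 Male CD-1 mice (22–24 g) given drug ip in 0.9% saline at 10 ml/kg. Passive-avoidance training followed treatment, and retention was tested 24 h later. Read-out was latency to enter the dark compartment in both sessions, capped at 60 s (training) and 180 s (retention). Means ± SEM of 15–18 mice.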

Mus musculus [14] = test: Anticonvulsant activity against pentylenetetrazole-induced seizure in CD1 Albino mouse assessed as shock latency at 3 mg/kg, po after 30 mins; format: functional; method in brief: as §3
Mus musculus [15] = test: Anticonvulsant activity against pentylenetetrazole-induced seizure in CD1 Albino mouse assessed as shock latency at 10 mg/kg, po after 30 mins; format: functional; method in brief: as §3
Mus musculus [16] = test: Anticonvulsant activity against pentylenetetrazole-induced seizure in CD1 Albino mouse assessed as shock latency at 30 mg/kg, po after 30 mins; format: functional; method in brief: as §3
Mus musculus [17] = test: Anxiolytic effect in CD1 albino mouse at 10 mg/kg, po after 30 mins by light-dark box test; format: functional, organism-based; set-up: dose 10 mg/kg
Method in brief: (§6)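 Male CD-1 mice (22–24 g); test agent po in 1% CMC, 30 min before a light/dark box session; time (s) spent in the illuminated compartment measured. Means ± SEM of 14–21 mice.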

Mus musculus [18] = test: Anxiolytic effect in CD1 albino mouse at 30 mg/kg, po after 30 mins by light-dark box test; format: functional, organism-based; set-up: dose 30 mg/kg; method in brief: as §6
Mus musculus [19] = test: Increase in learning and memory performance in CD1 albino mouse at 10 mg/kg, po after 24 hrs by passive avoidance test; format: functional, organism-based; set-up: dose 10 mg/kg
Method in brief: (§7)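 Passive avoidance in male CD-1 mice treated po 30 min before training; retention tested 24 h later. Latency to enter the dark compartment measured, maximum 60 s (training) and 180 s (retention). Means ± SEM of 15–18 mice.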

Mus musculus [20] = test: Increase in learning and memory performance in CD1 albino mouse at 30 mg/kg, po after 24 hrs by passive avoidance test; format: functional, organism-based; set-up: dose 30 mg/kg; method in brief: as §7
Mus musculus [21] = test: Effect on ethanol-induced sleeping time in CD1 Albino mouse assessed as increase in duration of loss of righting reflex at 3 mg/kg, po after 30 mins; format: functional, organism-based; set-up: dose 3 mg/kg
Method in brief: (§8)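 Male CD-1 mice dosed po (1% CMC suspension); ethanol 4 g/kg ip given 30 min after the compound. Sleep time taken as duration of loss of righting reflex, end-point 150 min.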

Mus musculus [22] = test: Effect on ethanol-induced sleeping time in CD1 Albino mouse assessed as increase in duration of loss of righting reflex at 10 mg/kg, po after 30 mins; format: functional, organism-based; set-up: dose 10 mg/kg; method in brief: as §8
Mus musculus [23] = test: Effect on ethanol-induced sleeping time in CD1 Albino mouse assessed as increase in duration of loss of righting reflex at 30 mg/kg, po after 30 mins; format: functional, organism-based; set-up: dose 30 mg/kg; method in brief: as §8
Mus musculus [24] = test: Anticonvulsant activity against pentylenetetrazole-induced seizure in CD1 Albino mouse assessed as convulsant latency at 30 mg/kg, po after 30 mins; format: functional; method in brief: as §3

In the case of `CCOc1ccc2c(c1)n1ncc(C(=O)c3cccs3)c1n[n+]2[O-]`, the Ki [1] is reported as 45 nM.

Compound `O=C(c1cccs1)c1cnn2c1n[n+]([O-])c1ccc(OCc3ccccc3)cc12` has a Ki [1] of 2.7 nM.

Work on `O=C(c1ccc[nH]1)c1cnn2c1n[n+]([O-])c1ccc(Oc3ccccc3)cc12` yielded a Ki [1] of 276 nM.

With `O=C(c1ccco1)c1cnn2c1n[n+]([O-])c1ccc(Oc3ccccc3)cc12` the Ki [1] was 7 nM.

`CCOc1ccc2c(c1)n1ncc(C(=O)c3ccco3)c1n[n+]2[O-]` gave a Ki [1] of 28 nM, an Activity (Mus musculus [2]) of 0.6 count and an Activity (Mus musculus [3]) of 0.8 count. The Activity (Mus musculus [4]) was 0.6 count, the Activity (Mus musculus [5]) was “Active” and the Activity (Mus musculus [6]) was “Active”. It also gave an Activity (Mus musculus [7]) of 328.5 s and an Activity (Mus musculus [8]) of 488.2 s.

Work on `Cn1ccc(C(=O)c2cnn3c2n[n+]([O-])c2ccc(Cl)cc23)c1` yielded a Ki [1] of 380 nM.

`O=C(c1cccs1)c1cnn2c1nnc1ccc(Oc3ccccc3)cc12` gave a Ki [1] of 14.7 nM.

`O=C(c1ccccc1)c1cnn2c1n[n+]([O-])c1ccc(Cl)cc12` gave a Ki [1] of 3490 nM.

`Cn1cccc1C(=O)c1cnn2c1n[n+]([O-])c1ccc(Oc3ccccc3)cc12` gave a Ki [1] of 1300 nM.

In the case of `CN1C(=O)CN=C(c2ccccc2)c2cc(Cl)ccc21` [DIAZEPAM], the Ki [1] is reported as 10 nM, the Activity (Mus musculus [9]) is reported as “inactive” and the Activity (Mus musculus [10]) is reported as “Active”. For the same compound, the Activity (Mus musculus [11]) was “Active”, the Activity (Mus musculus [12]) was “inactive” and the Activity (Mus musculus [13]) was “Active”.

Work on `CCOc1ccc2c(c1)n1ncc(C(=O)c3ccc(OC)cc3)c1n[n+]2[O-]` yielded a Ki [1] of 919 nM.

With `O=C(c1cccs1)c1cnn2c1n[n+]([O-])c1ccc(Oc3ccccc3)cc12` the Ki [1] was 8.9 nM, the Activity (Mus musculus [2]) was 0.8 count and the Activity (Mus musculus [3]) was 1.6 count. The Activity (Mus musculus [4]) was 2 count, the Activity (Mus musculus [14]) was 224.5 s and the Activity (Mus musculus [15]) was 279.7 s. For the same compound, the Activity (Mus musculus [16]) was 614.1 s, the Activity (Mus musculus [5]) was “Active” and the Activity (Mus musculus [6]) was “Active”. For the same compound, the Activity (Mus musculus [17]) was “Active”, the Activity (Mus musculus [18]) was “Active” and the Activity (Mus musculus [19]) was “Active”. For the same compound, the Activity (Mus musculus [20]) was “Active”, the Activity (Mus musculus [21]) was “Active” and the Activity (Mus musculus [22]) was “Active”. For the same compound, the Activity (Mus musculus [23]) was “Active”, the Activity (Mus musculus [7]) was 460.3 s and the Activity (Mus musculus [8]) was 542.6 s. The Activity (Mus musculus [24]) was 766.6 s.

For `CCOc1ccc2c(c1)n1ncc(C(C)=O)c1n[n+]2[O-]`, the Ki [1] was 902 nM.

Work on `O=C(c1ccco1)c1cnn2c1n[n+]([O-])c1ccc(OCc3ccccc3)cc12` yielded a Ki [1] of 1.4 nM.

In the case of `CCOc1ccc2c(c1)n1ncc(C(=O)c3ccc[nH]3)c1n[n+]2[O-]`, the Ki [1] is reported as 1840 nM.
